ChEMBL document CHEMBL4261652, “Modifying aroylhydrazone prochelators for hydrolytic stability and improved cytoprotection against oxidative stress” (Bioorg Med Chem, 2018)
The source made the active and inactive calls. The calls are words filed in the database; no cut-off is given here.

What was measured:
[1] = Hydrolytic stability in PBS of pH 7.4 assessed as equilibrium constant for hydrolytic product formation after 1 hr measured at 1 min intervals over 30 mins by UV-Vis spectrophotometric analysis; type: physicochemical; details: buffer, pH 7.4, 1 h
Outline: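 K measured by UV-Vis on equilibrated prochelator solutions in PBS pH 7.4 at several starting concentrations. Absorbances at 263 and 321 nm, with extinction coefficients from linear calibration plots, gave equilibrium concentrations of prochelator, hydrazide and aldehyde; K = [INH][FBA]/[prochelator].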

ARPE-19 [2] = test: Cytotoxicity against human ARPE19 cells up to 100 uM after 72 hrs by CellTiter-Blue assay; type: cell-based; details: arpe-19, 72 h
Outline: (§1)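 Confluent ARPE-19 monolayers washed three times with MEM, then exposed 72 h to compound at 5–100 μM in MEM containing up to 1% DMSO; viability by CellTiter-Blue; triplicate runs, standard deviations.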

ARPE-19 [3] = test: Cytoprotective activity against paraquat-induced oxidative stress in human ARPE19 cells pretreated for 5 hrs followed by paraquat-stimulation and measured after 48 hrs by CellTiter-Blue assay; type: functional, cell-based
ARPE-19 [4] = test: Cytotoxicity against human ARPE19 cells up to 100 uM after 24 hrs by CellTiter-Blue assay; type: cell-based; details: arpe-19, 24 h
ARPE-19 [5] = test: Cytoprotective activity against H2O2-induced oxidative stress in human ARPE19 cells at 25 uM pretreated for 5 hrs followed by H2O2-stimulation and measured after 19 hrs by CellTiter-Blue assay; type: functional, cell-based
Outline: (§2)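 ARPE-19 cells grown to confluence in 1:1 DMEM/F12 with 10% FBS, 37 °C, 5% CO2; washed with MEM, pre-treated 5 h with compound, then H2O2 added to 200 μM final; viability read 19 h later by CellTiter-Blue, as percent of untreated control; triplicate runs, mean ± SD.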

[6] = Hydrolytic stability of compound in D2O/2% DMSO-d6 solvent at 200 uM preincubated for 1 hr followed by H2O2 addition measured after 24 hrs by 1H-NMR spectroscopy; type: physicochemical; details: D2O/2% DMSO-d6 with H2O2 added; read-out: Stability
[7] = Hydrolytic stability of compound in D2O/5% DMSO-d6 solvent at 200 uM after 1 hr by 1H-NMR spectroscopy; type: physicochemical; details: read-out: Stability
[8] = Iron chelating activity of the compound assessed as recovery of calcein fluorescence from calcein-Fe3+ complex at 4 uM preincubated with H2O2 for 12 hrs followed by addition to calcein-Fe3+ complex measured after 2 hrs by fluorescence assay relative to control
Outline: (§3)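 Compound at 100 μM in PBS pH 7.4, prepared fresh, either used directly or first incubated 12 h with 5 mM H2O2. Then brought to 4 μM with 2 μM Fe3+-calcein (preformed 4 h from ferric ammonium citrate and calcein) in PBS, equilibrated 2 h at 25 °C; emission read 485/535 nm, as percent of free calcein; n = 3.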

[9] = Iron chelating activity of the compound assessed as recovery of calcein fluorescence from calcein-Fe3+ complex by measuring iron binding constant at 4 uM measured after 2 hrs by fluorescence assay; outline: as §3
[10] = Hydrolytic stability in pH 7.4 PBS buffer at 100 uM by UV-Vis spectrophotometric analysis; type: physicochemical; details: pH 7.4, 100 µM, TDE = time-dependent effect
Outline: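 UV-Vis monitoring of prochelator in PBS pH 7.4 at 1-min intervals over 30 min in 1-cm quartz cuvettes; hydrazide plus aldehyde (100 μM each) mixtures followed as reference.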

ARPE-19 [11] = test: Cytoprotective activity against paraquat-induced oxidative stress in human ARPE19 cells assessed as cell viability restoration at 100 uM after 48 hrs relative to control; type: functional
Outline: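 ARPE-19 cells were grown to confluence in 1:1 DMEM/F12 with 10% FBS at 37 °C and 5% CO2, then washed with MEM. Cells were co-incubated in MEM with 10 mM paraquat plus compound for 48 h, with no pre-incubation step. Viability was read by CellTiter-Blue and expressed as % of the untreated MEM-only control. Triplicate runs, SD.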

[12] = Cytotoxicity against rat H9c2 cells after 72 hrs by neutral red uptake assay; type: cell-based; details: read-out: TC50
ARPE-19 [13] = test: Cytotoxicity against human ARPE19 cells assessed as reduction in cell viability at 100 uM after 72 hrs by CellTiter-Blue assay; type: cell-based; details: arpe-19, 72 h; outline: as §1
[14] = Solubility of the compound in aqueous buffer at >50 uM; type: physicochemical
ARPE-19 [15] = test: Cytoprotective activity against H2O2-induced oxidative stress in human ARPE19 cells up to 100 uM pretreated for 5 hrs followed by H2O2-stimulation and measured after 19 hrs by CellTiter-Blue assay; type: functional, cell-based; outline: as §2
ARPE-19 [16] = test: Cytoprotective activity against paraquat-induced oxidative stress in human ARPE19 cells up to 100 uM pretreated for 5 hrs followed by paraquat-stimulation and measured after 48 hrs by CellTiter-Blue assay; type: functional, cell-based
[17] = Hydrolytic stability in PBS of pH 7.4 at 50 uM after 1 hr by UV-Vis spectrophotometric analysis; type: physicochemical; details: buffer, pH 7.4, 1 h
[18] = Hydrolytic stability of compound in D2O/5% DMSO-d6 solvent at 500 uM after 1 hr by 1H-NMR spectroscopy; type: physicochemical
Outline: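 1H NMR in D2O: prochelator at 500 μM with 5% DMSO-d6, or at 200 μM with 2% DMSO-d6, equilibrated 1 h before spectra; activation by H2O2 added to 25 mM final (10 mM in the 200 μM case), reacting 12 h; aromatic peaks integrated.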

ARPE-19 [19] = test: Cytoprotective activity against paraquat-induced oxidative stress in human ARPE19 cells assessed as cell viability at 100 uM pretreated for 5 hrs followed by paraquat-stimulation and measured after 48 hrs by CellTiter-Blue assay; type: functional; details: read-out: Activity
[20] = Hydrolytic stability of compound in D2O/5% DMSO-d6 solvent at 500 uM preincubated for 1 hr followed by H2O2 addition measured after 24 hrs by 1H-NMR spectroscopy; type: physicochemical; details: D2O/5% DMSO-d6 with H2O2 added; read-out: Stability
ARPE-19 [21] = test: Cytotoxicity against human ARPE19 cells up to 100 uM over 72 hrs by CellTiter-Blue assay; type: cell-based; details: arpe-19, 72 h; outline: as §1
[22] = Iron chelating activity of the compound assessed as recovery of calcein fluorescence from calcein-Fe3+ complex by measuring iron binding constant at 4 uM preincubated with H2O2 for 12 hrs followed by addition to calcein-Fe3+ complex measured after 2 hrs by fluorescence assay; outline: as §3
ARPE-19 [23] = test: Cytoprotective activity against H2O2-induced oxidative stress in human ARPE19 cells at 25 to 50 uM pretreated for 5 hrs followed by H2O2-stimulation and measured after 19 hrs by CellTiter-Blue assay; type: functional, cell-based; outline: as §2

Question: For `CC1(C)OB(c2cc3c(cc2/C=N/NC(=O)c2ccncc2)OCO3)OC1(C)C`, which K [1] is on record?
Answer: 8 ×10⁻⁶ M

Question: And the Activity (ARPE-19 [2])?
Answer: Non-Toxic

Question: What about the Activity (ARPE-19 [3]) of the same compound?
Answer: Dose-dependent effect

Question: What about the Activity (ARPE-19 [4]) of the same compound?
Answer: Non-Toxic

Question: What about the Activity (ARPE-19 [5]) of the same compound?
Answer: Active

Question: And the remaining at 24 h, 200 µM [6]?
Answer: 45%

Question: What about the remaining at 1 h, 200 µM [7] of the same compound?
Answer: 80%

Question: What about the Activity [8] of the same compound?
Answer: 75%

Question: And the Activity [9]?
Answer: inactive

Question: What about the Stability [10] of the same compound?
Answer: Tde

Question: With `Oc1ccccc1/C=N/NC(=S)Nc1ccccc1` as the compound, how does the Activity (ARPE-19 [4]) read?
Answer: Non-Toxic

Question: What about the Activity [9] of the same compound?
Answer: inactive

Question: Which Activity (ARPE-19 [11]) does the source give for `C/C(=N\NC(=O)c1ccncc1)c1ccccc1OCc1ccc(B2OC(C)(C)C(C)(C)O2)cc1` here?
Answer: 40%

Question: What about the Activity (ARPE-19 [3]) of the same compound?
Answer: Dose-dependent effect

Question: And the CC50 at 72 h [12]?
Answer: 37.1 µM

Question: What about the Activity (ARPE-19 [13]) of the same compound?
Answer: 25%

Question: For `COc1ccc(/C=N/NC(=O)c2ccncc2)c(O)c1`, which solubility [14] is on record?
Answer: Insoluble

Question: Which Activity (ARPE-19 [4]) does the source give for `CNC(=S)N/N=C/c1ccccc1B1OC(C)(C)C(C)(C)O1` here?
Answer: Non-Toxic

Question: And the Activity (ARPE-19 [15])?
Answer: inactive

Question: And the Activity [8]?
Answer: inactive

Question: What about the Activity [9] of the same compound?
Answer: inactive

Question: Which results are given for `COc1ccc(/C=N/NC(=O)c2ccncc2)cc1B1OC(C)(C)C(C)(C)O1`?
Answer: Activity (ARPE-19 [4]): Non-Toxic; Activity (ARPE-19 [15]): inactive; Activity (ARPE-19 [16]): inactive; Stability [17]: Stable; Stability ([18]; 1 h, 500 µM): Stable; Activity [8]: inactive; Activity [9]: inactive

Question: Which Activity (ARPE-19 [4]) does the source give for `COc1ccc(/C=N/NC(=O)c2cccnc2)c(O)c1` here?
Answer: Non-Toxic

Question: What about the Activity [9] of the same compound?
Answer: > 90%

Question: For `COc1ccc(B2OC(C)(C)C(C)(C)O2)c(/C=N/NC(=O)c2ccncc2)c1`, which K [1] is on record?
Answer: 1.1 ×10⁻⁵ M

Question: And the viability at 100 µM (ARPE-19 [19])?
Answer: 30%

Question: What about the Activity (ARPE-19 [4]) of the same compound?
Answer: Non-Toxic

Question: And the Activity (ARPE-19 [5])?
Answer: Active

Question: And the remaining at 24 h, 500 µM [20]?
Answer: 67%

Question: What about the remaining at 1 h, 500 µM ([18]; D2O/5% DMSO-d6, read-out: Stability) of the same compound?
Answer: 85%

Question: What about the Activity [8] of the same compound?
Answer: 60%

Question: What about the Activity [9] of the same compound?
Answer: inactive

Question: What about the Stability [10] of the same compound?
Answer: Tde

Question: And the Activity (ARPE-19 [13])?
Answer: 20%

Question: And the Activity (ARPE-19 [21])?
Answer: Toxic

Question: For `CNC(=S)N/N=C/c1ccccc1O`, which Activity (ARPE-19 [4]) is on record?
Answer: Non-Toxic

Question: What about the Activity (ARPE-19 [15]) of the same compound?
Answer: inactive

Question: What about the Activity [9] of the same compound?
Answer: inactive

Question: What does the source list for `O=C(N/N=C/c1ccccc1O)c1ccncc1` [SALINAZID]?
Answer: Activity (ARPE-19 [4]): Non-Toxic; log(activity) [22]: -23; Activity [9]: > 90%

Question: With `COc1ccc(O)c(/C=N/NC(=O)c2ccncc2)c1` as the compound, how does the Activity (ARPE-19 [4]) read?
Answer: Non-Toxic

Question: What about the Activity [9] of the same compound?
Answer: > 90%

Question: With `COc1ccc(/C=N/NC(=O)c2cccnc2)c(B2OC(C)(C)C(C)(C)O2)c1` as the compound, how does the Activity (ARPE-19 [4]) read?
Answer: Non-Toxic

Question: What about the Activity [8] of the same compound?
Answer: inactive

Question: And the Activity [9]?
Answer: inactive

Question: What does the source list for `CC1(C)OB(c2ccccc2/C=N/NC(=S)Nc2ccccc2)OC1(C)C`?
Answer: Activity (ARPE-19 [4]): Non-Toxic; Activity (ARPE-19 [16]): inactive; Activity [8]: inactive; Activity [9]: inactive; Activity (ARPE-19 [23]): Active

Question: With `O=C(N/N=C/c1ccc(Cl)cc1B(O)O)c1ccncc1` as the compound, how does the Activity (ARPE-19 [4]) read?
Answer: Non-Toxic

Question: What about the Activity [8] of the same compound?
Answer: inactive

Question: What about the Activity [9] of the same compound?
Answer: inactive

Question: Which results are given for `CC1(C)OB(c2ccccc2/C=N/NC(=O)c2ccncc2)OC1(C)C`?
Answer: K [1]: 1.5 ×10⁻⁵ M; Activity (ARPE-19 [2]): Non-Toxic; Activity (ARPE-19 [4]): Non-Toxic; Activity (ARPE-19 [16]): inactive; Activity [8]: 50%; Activity [9]: inactive; Activity (ARPE-19 [23]): Active
